{"data": "Measurements from different studies", "Sigmar1": "Sigma non-opioid intracellular receptor 1 (Sigmar1, Rattus norvegicus, UniProt Q9R0C9)", "OPRD1": "Delta-type opioid receptor (OPRD1, Homo sapiens, UniProt P41143)", "CA1": "Carbonic anhydrase 1 (CA1, Homo sapiens, UniProt P00915)", "SNCA fibril": "Alpha-synuclein, fibril (SNCA, Homo sapiens, UniProt P37840)", "CA2": "Carbonic anhydrase 2 (CA2, Homo sapiens, UniProt P00918)", "Pam": "Peptidylglycine alpha-amidating monooxygenase (Pam, Rattus norvegicus, UniProt P14925)", "note": "Each line is one published result; the experiments were not run side by side."}
{"Structure (SMILES)": "C#CCN(CCCN1CCN(C2CCCCC2)CC1)Cc1ccc(C(=O)c2ccc([N+](=O)[O-])cc2)cc1", "target": "Sigmar1", "assay": "ligand displacement, radioligand", "setting": "cell membranes", "Ki": "0.0298 µM"}
{"Structure (SMILES)": "CC(C)[C@@H](CC[C@@H](C)[C@H]1CC[C@H]2[C@@H]3[C@H](O)C[C@H]4C[C@@H](NCCCNCCCCNCCCN)CC[C@]4(C)[C@H]3CC[C@]12C)OS(=O)(=O)O", "target": "Receptor-type tyrosine-protein phosphatase F (Homo sapiens, UniProt P10586)", "assay": "enzyme activity, inhibitor", "Ki": "20 µM"}
{"Structure (SMILES)": "CNC(=O)[C@@]12C[C@@H]1[C@@H](n1cnc3c(NCCC(F)(F)F)nc(C#Cc4ccc(Cl)s4)nc31)[C@H](O)[C@@H]2O", "target": "OPRD1", "assay": "ligand displacement, radioligand", "Ki": "> 10 µM"}
{"Structure (SMILES)": "COc1ccnc(Oc2ccc(-c3c(C)c(=O)[nH]c(=O)n3C)c(C)c2)c1C(F)(F)F", "target": "Alpha-2A adrenergic receptor (ADRA2A, Homo sapiens, UniProt P08913)", "assay": "ligand displacement, radioligand", "Ki": "6.9 µM"}
{"Structure (SMILES)": "NS(=O)(=O)c1nnc(NC(=O)CC2CC2)s1", "target": "CA1", "assay": "enzyme activity, inhibitor", "Ki": "0.372 µM"}
{"Structure (SMILES)": "COc1cc2c(cc1OC)CN(CCCNC(=O)c1ccc(C(=O)c3ccc([N+](=O)[O-])cc3)cc1)CC2", "target": "Sigmar1", "assay": "ligand displacement, radioligand", "setting": "cell membranes", "Ki": "> 10 µM"}
{"Structure (SMILES)": "C[C@H]1Oc2cc(cnc2N)-c2c(nn(C)c2C#N)CN(C)C(=O)c2ccc(F)cc21", "target": "Protein-tyrosine kinase 2-beta (PTK2B, Homo sapiens, UniProt Q14289)", "assay": "cell-free assay", "setting": "lysate", "Ki": "0.0655 µM"}
{"Structure (SMILES)": "CCOC(=O)[C@@]12C[C@@H]1[C@@H](n1cnc3c(NC)nc(C#Cc4ccc(Cl)s4)nc31)[C@H](O)[C@@H]2O", "target": "OPRD1", "assay": "ligand displacement, radioligand", "Ki": "> 10 µM"}
{"Structure (SMILES)": "C#CCNCCCN1CCN(CCCNC(=O)c2ccc(C(=O)c3ccc([N+](=O)[O-])cc3)cc2)CC1", "target": "Sigmar1", "assay": "ligand displacement, radioligand", "setting": "cell membranes", "Ki": "0.445 µM"}
{"Structure (SMILES)": "COc1ccc(C(=O)Nc2ccc(N3C4CCC3CN(c3cnc5ccccc5c3)C4)cc2)cc1", "target": "SNCA fibril", "assay": "ligand displacement, radioligand", "Ki": "0.108 µM"}
{"Structure (SMILES)": "NS(=O)(=O)c1nnc(NC(=O)CC2CCC2)s1", "target": "CA2", "assay": "enzyme activity, inhibitor", "Ki": "0.0049 µM"}
{"Structure (SMILES)": "NS(=O)(=O)c1ccc(-n2nccc2-c2ccc(N3CCCCC3)cc2)cc1", "target": "CA1", "assay": "enzyme activity, inhibitor, stopped-flow", "Ki": "> 100 µM"}
{"Structure (SMILES)": "CCNc1nc(C#Cc2ccccc2)nc2c1ncn2[C@H]1[C@H](O)[C@H](O)[C@@H]2C[C@@H]21", "target": "OPRD1", "assay": "ligand displacement, radioligand", "Ki": "> 10 µM"}
{"Structure (SMILES)": "CCN(CC)Cc1cc(Nc2ccnc3cc(Cl)ccc23)ccc1O", "target": "NAD(P)H dehydrogenase [quinone] 1 (NQO1, Homo sapiens, UniProt P15559)", "assay": "enzyme activity, inhibitor, absorbance", "Ki": "> 100 µM"}
{"Structure (SMILES)": "O=C(c1ccc(CNCCCN2CCN(c3ccc(F)cc3)CC2)cc1)c1ccc([N+](=O)[O-])cc1", "target": "Sigmar1", "assay": "ligand displacement, radioligand", "setting": "cell membranes", "Ki": "2.41 µM"}
{"Structure (SMILES)": "CN1CCN(c2ccc(-c3ccnn3-c3ccc(S(N)(=O)=O)cc3)cc2)CC1", "target": "CA1", "assay": "enzyme activity, inhibitor, stopped-flow", "Ki": "> 100 µM"}
{"Structure (SMILES)": "Cc1nc2cc(OCCCCN3CCN(c4cccc(Cl)c4Cl)CC3)ccc2s1", "target": "5-hydroxytryptamine receptor 3A (HTR3A, Homo sapiens, UniProt P46098)", "assay": "cell-free assay, radioligand", "Ki": "0.13 µM"}
{"Structure (SMILES)": "CNc1nc(C#Cc2ccc(Cl)s2)nc2c1ncn2[C@H]1[C@H](O)[C@H](O)[C@]2(C(=O)OC)C[C@H]12", "target": "OPRD1", "assay": "ligand displacement, radioligand", "Ki": "> 10 µM"}
{"Structure (SMILES)": "NS(=O)(=O)c1nnc(NC(=O)C2CCCC2)s1", "target": "CA1", "assay": "enzyme activity, inhibitor", "Ki": "0.0765 µM"}
{"Structure (SMILES)": "NS(=O)(=O)c1ccc(C(F)(F)F)cc1", "target": "CA2", "assay": "enzyme activity, inhibitor, absorbance", "Ki": "~0.23 µM"}
{"Structure (SMILES)": "CC1CCC(C(=O)Nc2nnc(S(N)(=O)=O)s2)CC1 (stereo not drawn)", "target": "CA2", "assay": "enzyme activity, inhibitor", "Ki": "0.026 µM"}
{"Structure (SMILES)": "CNC(=O)[C@H]1O[C@@H](n2cnc3c(NC)nc(C#Cc4ccc(Cl)s4)nc32)[C@H](O)[C@@H]1O", "target": "OPRD1", "assay": "ligand displacement, radioligand", "Ki": "> 10 µM"}
{"Structure (SMILES)": "C#CCN(CCCN1CCN(C2CCCCC2)CC1)c1ccc(C(=O)c2ccccc2)cc1", "target": "Sigmar1", "assay": "ligand displacement, radioligand", "setting": "cell membranes", "Ki": "0.652 µM"}
{"Structure (SMILES)": "O=C(O)C=Cc1ccc([N+](=O)[O-])cc1", "target": "Pam", "assay": "enzyme activity, inhibitor", "setting": "pH 6", "Ki": "600 µM"}
{"Structure (SMILES)": "COc1ccc(C(=O)Nc2ccc(N3CCN(c4ccccn4)CC3)cn2)cc1", "target": "SNCA fibril", "assay": "ligand displacement, radioligand", "Ki": "0.0049 µM"}
{"Structure (SMILES)": "CNc1nc(C#Cc2ccc(Cl)s2)nc2c1ncn2[C@@H]1O[C@H](C(=O)OC)[C@@H](O)[C@H]1O", "target": "OPRD1", "assay": "ligand displacement, radioligand", "Ki": "> 10 µM"}
{"Structure (SMILES)": "NS(=O)(=O)c1nnc(NC(=O)C2CC2)s1", "target": "CA2", "assay": "enzyme activity, inhibitor", "Ki": "0.0246 µM"}
{"Structure (SMILES)": "O=C(c1ccc(CNCCCN2CCN(C3CCCCC3)CC2)cc1)c1ccc([N+](=O)[O-])cc1", "target": "Sigmar1", "assay": "ligand displacement, radioligand", "setting": "cell membranes", "Ki": "1.32 µM"}
{"Structure (SMILES)": "CNC(=O)[C@@]12C[C@@H]1[C@@H](n1cnc3c(NCc4cccc(Cl)c4)nc(Cl)nc31)[C@H](O)[C@@H]2O", "target": "OPRD1", "assay": "ligand displacement, radioligand", "Ki": "> 10 µM"}
{"Structure (SMILES)": "NS(=O)(=O)c1nnc(NC(=O)CC2CCCC2)s1", "target": "CA2", "assay": "enzyme activity, inhibitor", "Ki": "0.0194 µM"}
{"Structure (SMILES)": "O=C(O)/C=C/c1c[nH]cn1", "target": "Pam", "assay": "enzyme activity, inhibitor", "setting": "pH 6", "Ki": "10000 µM"}
{"Structure (SMILES)": "NS(=O)(=O)c1ccc(-n2nccc2-c2ccc(N3CCOCC3)cc2)cc1", "target": "CA1", "assay": "enzyme activity, inhibitor, stopped-flow", "Ki": "> 100 µM"}
{"Structure (SMILES)": "CN(C)c1cccc2c(S(=O)(=O)Nc3ccc(C=CC(=O)O)cc3)cccc12", "target": "Pam", "assay": "enzyme activity, inhibitor", "Ki": "10 µM"}
{"Structure (SMILES)": "Oc1cccc(Nc2nc(-c3ccc(F)cc3F)cs2)c1", "target": "Cholecystokinin receptor type A (CCKAR, Homo sapiens, UniProt P32238)", "assay": "cell-free assay", "Ki": "3.6 µM"}
{"Structure (SMILES)": "CNC(=O)[C@@]12C[C@@H]1[C@@H](n1cnc3c(NC)nc(C#Cc4ccccc4Cl)nc31)[C@H](O)[C@@H]2O", "target": "OPRD1", "assay": "ligand displacement, radioligand", "Ki": "> 10 µM"}
{"Structure (SMILES)": "CCCCN1CCC(COC(=O)c2ccc(N)c(OCF)c2)CC1", "target": "OPRD1", "assay": "cell-free assay, radioligand", "Ki": "> 10 µM"}
